L major viab: Leishmania major promastigote growth inhibition, primary screen. Leishmania major promastigotes, resazurin fluorescence viability. inhibition, % at 10 µM. 9% of 200,000 active; in the data active means inhibition above about 50%;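 further: promastigotes grown with compound for 44 hours at 28 °C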
Lipid droplet: inhibitors of hepatocyte lipid droplet formation, primary screen, imaging, high-throughput imaging, BODIPY stain | AML12 mouse hepatocytes, oleate lipid droplets | inhibition, % at 6.5 µM | 0.4% of 240,000 active;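 active means lipid droplet intensity inhibited by at least 50%, with more than 500 cells counted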
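System: AML12 hepatocytes (mouse). Probe or stimulus: oleic acid at 100 µM to induce lipid droplet formation. Times: overnight treatment with compound plus oleate. Detection: Image-based BODIPY and DAPI two-channel analysis. Evaluation: percent inhibition of filter-corrected integrated lipid droplet intensity per well.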
DTT redox prof: compounds producing H2O2 with reducing agent – biochemical, NIH compound library profiling, artefact control for MLSCN library redox annotation, primary screen. DTT-dependent redox cycling H2O2, phenol red/HRP absorbance; 100% = 100 µM peroxide control, 0% = buffer. activation, % at 10 µM. 0.03% of 200,000 active. AID 878, 2007;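 active means activation of at least 50% relative to the plate's high and low controls in the primary single-dose screen; inactive means activation below 50%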;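 further: compound incubated with DTT at 0.8 mM final as the reducing agent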
MPTP inh: mitochondrial permeability transition pore inhibitors, primary screen, biochemical, isolated mouse mitochondria, absorbance. Ca2+ swelling absorbance, 30 min. inhibition, % at 10 µM. 1.4% of 360,000 active. AID 602449, 2012;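 active means inhibition of 50% or more, scaled per plate between neutral and stimulator controls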;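 further: 0% = DMSO wells given calcium and 100% = 1 mM EGTA wells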
T cruzi inh: inhibitors of intracellular T. cruzi growth, primary screen, luminescence, NIH3T3 host cells; T. cruzi beta-gal in NIH3T3, 90 h; inhibition, % (concentration not given with the values); 1.4% of 300,000 active; AID 1885, 2009;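 active means mean inhibition across valid replicates above about 55%, limit read from the data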;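 further: signal also drops with host cell toxicity which is not excluded here; 0% = plate median of DMSO wells and 100% = zero luminescence signal; higher percent means less beta-gal luminescence so fewer parasites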
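assay system = mouse NIH/3T3 fibroblasts infected with β-gal-expressing T. cruzi Tulahuen C4 | input = 5,000 NIH/3T3 host cells per well | buffer or medium = DMEM plus 2% FBS | timing = 3 h host attachment, then at least 90 h co-culture | measured by = GalScreen luminescence, 60 min | evaluation = luminescence reflecting intracellular parasite burden, expressed as percent inhibition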
The depositor's hits bear a star; · = no result given. This excerpt belongs to a sample that is enriched for hits.

SMILES	L major viab	Lipid droplet	DTT redox prof	MPTP inh	T cruzi inh
CC1CCN(C2CCN(S(=O)(=O)c3ccc(F)cc3)CC2)CC1	89.6*	·	2.4	-0.2	11.6
CCN(CC)c1ncnc2c1[nH]c1ccccc12	60.1*	-2.2	-2.3	2.4	-4.1
CC(=O)Nc1ccc(NC(=O)c2cc(=O)c3cc(C)cc(C)c3o2)cc1	·	11.7	·	2.0	-1.5
O=C(CC1SCCNC1=O)Nc1cccc([N+](=O)[O-])c1 (centres undefined)	·	2.5	·	1.9	-17.4
CCOc1cc(S(=O)(=O)NCc2cccs2)ccc1Cl	6.7	5.0	1.9	-4.7	1.7
COc1ccc(CNC(=O)Cn2c(=O)n(CCC(=O)N3CCCCC3)c(=O)c3sccc32)cc1	·	6.4	·	-1.9	0.5
CC1(C)CC(=O)C(CC(=O)Nc2cc(C(F)(F)F)ccc2Cl)C(=O)C1	-8.3	-13.9	0.3	0.2	-1.4
CC(C)CNC(=S)NC1CC2CCCC(C1)N2C1CCCCC1 (centres undefined)	52.1*	-4.4	0.1	1.3	-5.9
O=C(NN=Cc1ccccc1)C(Oc1ccccc1)c1ccccc1 (centres undefined)	·	·	·	1.0	·
CC(=O)Nc1ccc(NC2=C/C(=N/S(=O)(=O)c3cccs3)c3ccccc3C2=O)cc1	99.8*	-20.5	-0.7	3.2	56.5*
CCN(CC(=O)NCc1ccc(F)cc1)CC(=O)Nc1ccc(S(=O)(=O)N2CCCC2)cc1	98.3*	-19.0	-1.4	-1.0	9.2
Cc1ccc(NS(=O)(=O)c2cccc(C(=O)NC3CCN(Cc4ccccc4)CC3)c2)cc1	·	·	·	3.4	·
COc1ccc(C2C([N+](=O)[O-])=C(C)N(C)C(=O)N2C)cc1OC (centres undefined)	19.8	47.9	-0.2	-1.1	5.8
O=C(CCC(=O)N(CC(=O)NC1CCCC1)C1CCCCC1)Nc1ccccn1	-4.2	1.5	-0.3	1.4	-12.8
O=C(/C=C/c1ccco1)Nc1nc(-c2ccccn2)cs1	99.8*	15.6	-1.9	-1.1	59.6*
Cc1ccc2nc(NC(=O)C3CCN(S(=O)(=O)c4cccs4)CC3)sc2c1	52.3*	·	1.9	-0.7	45.2
N#C/C(=C\c1ccc(-c2cccc([N+](=O)[O-])c2)o1)c1nnc(N2CCOCC2)n1-c1ccccc1	63.1*	-4.6	0.2	·	35.0
CN1CCc2nc3ccc(Cl)cc3c(-c3ccccc3Cl)c2C1	32.3	-19.3	0.1	-0.6	40.3
CCc1ccc(C(=O)COC(=O)[C@@H](NC(N)=O)[C@@H](C)CC)cc1	-2.2	1.5	0.0	-1.4	1.2
CCN(CC)S(=O)(=O)c1ccc(C(=O)OCC(=O)Nc2ccc(-c3nc4ccc(C)cc4s3)cc2)cc1	57.9*	15.9	0.5	3.0	1.3
S=C(NC1CCCCC1)NC1CC2CCC(C1)N2Cc1ccccc1 (centres undefined)	89.6*	4.0	-1.2	7.4	15.8
CN(C)C(CNC(=O)c1cc(Br)ccc1Cl)c1ccco1 (centres undefined)	·	-5.7	·	1.9	-2.1
c1cc(CNC23CC4CC(CC(C4)C2)C3)ccn1	84.4*	3.9	-0.4	-2.3	-2.4
COc1ccc(NC(=O)c2cc(-c3cccnc3)nc3c(C)c(C)ccc23)c(OC)c1	20.9	·	-4.5	-2.4	55.7*
CCOc1ccc(S(=O)(=O)Nc2cc(F)ccc2F)c2cccnc12	·	10.3	·	-1.5	-7.2
SMILES	L major viab	Lipid droplet	DTT redox prof	MPTP inh	T cruzi inh
CCOC(=O)c1ccc(Oc2nc(OC)nc(N(C)C)n2)cc1	-5.8	-19.3	-2.1	1.9	-6.4
COc1ccc(-c2csc(NC(=O)c3c(C)noc3C)n2)cc1OC	·	·	·	-1.8	·
COc1ccc(C(=O)Nc2ccc(N3CCCC3)cc2)cc1	91.9*	·	-0.3	1.3	13.3
COc1ccc(/C=N/OCC(=O)N=Nc2c(O)[nH]c3ccc(Br)cc23)cc1OC	63.5*	3.1	0.1	15.7	0.8
CC(C)COc1ccc(-c2nn(-c3ccccc3)cc2C(=O)Nc2nccs2)cc1	29.0	-11.4	0.5	3.0	63.8*
Cc1cc(=O)[nH]c(SCC(=O)O)c1C#N	-4.6	·	-4.1	0.2	11.2
Cn1ccc(C(=O)Oc2ccc(C(=O)Nc3ccc(F)cc3F)cc2)n1	-6.9	2.0	0.0	3.2	-16.8
C=C(C)CNC(=O)C1CCC(=O)N(CCCc2ccccc2)C1 (centres undefined)	·	·	·	-0.9	-11.0
Cc1ccc2cc(CN(c3ccccc3)S(=O)(=O)c3ccccc3)c(=O)[nH]c2c1	·	-11.3	·	2.1	4.0
O=S1(=O)CCC(NC(=S)SCCOc2ccccc2)C1 (centres undefined)	92.2*	-12.7	1.0	-2.5	-2.6
COc1ccc(/C=C/C(=O)Nc2c(C(=O)O)[nH]c3ccccc23)cc1OC	·	1.4	·	1.1	-7.4
COc1cc(NC(=O)c2ccco2)c(C(=O)OCC(=O)c2c[nH]c3ccccc23)cc1OC	55.4*	8.4	0.4	10.8	5.7
COC(=O)N/N=C/c1c(C)nn(-c2cccc(Cl)c2)c1Cl	26.2	-6.0	0.3	-0.1	-2.1
COC(=O)c1ccc(Oc2nc(Nc3ccc(C)c(C)c3)nc(N(C)C)n2)cc1	73.7*	6.1	0.0	1.7	21.5
Cc1cc(C)c2nc(NCCCNC(=S)NCCCN(C)C)c(C#N)cc2c1	100.5*	-85.7	-0.7	0.0	43.4
Cn1nc([N+](=O)[O-])nc1Oc1ccc(C(C)(C)C)cc1	22.2	-4.3	0.0	0.2	64.0*
CSCCC(NC(=O)c1ccc([N+](=O)[O-])cc1Cl)C(=O)OCC(=O)N1CCN(C(C)=O)CC1 (centres undefined)	·	·	·	-0.6	4.2
CC1CCCN(CCOCCSc2ccccc2)C1 (centres undefined)	97.5*	1.4	-0.5	0.3	59.9*
O=C(CN1CCN(c2ccc(F)cc2)CC1)N1CCOCC1	-3.6	·	0.3	-2.1	1.9
Fc1cccc(NC(=S)N2CCCC2)c1	63.3*	-3.8	-0.7	1.4	-9.3
O=C(c1cc(C2CCCCN2C(=O)OCCF)on1)N1CCOCC1 (centres undefined)	·	·	·	-0.3	·
CCN(CC)S(=O)(=O)c1ccc2[nH]cc(C(=O)NCCC3=CCCCC3)c(=O)c2c1	81.2*	-5.3	0.0	8.6	8.2
C=CCc1cc(Cl)ccc1OCCN(C)C	96.2*	·	4.0	10.7	56.6*
O=C(Nc1cccc(N2CCCC2)c1)c1cccs1	85.9*	-5.3	0.5	0.6	57.4*
O=C(CC1C(=O)NCCN1Cc1ccccc1)NCCCOc1cccnc1 (centres undefined)	·	-1.9	·	-0.9	-8.9
COc1ccc2nc(NC(=O)CN(c3ccc(C)cc3)S(=O)(=O)c3c(C)nn(C)c3C)sc2c1	80.5*	·	0.0	3.1	7.9
Cc1cc(C)nc(N/N=C/c2cc(C)n(CC(F)(F)F)c2C)n1	0.0	22.9	-1.1	0.2	-11.8
O=C(COC(=O)CNS(=O)(=O)c1ccc(F)c(F)c1F)Nc1ccc(OC(F)F)cc1	81.7*	3.4	0.1	3.0	8.8
Cc1nn(-c2ccccc2)c(Cl)c1/C=N/NC(=O)c1cccc(S(=O)(=O)N2CCCC2)c1	-7.5	4.2	0.0	11.4	5.6
